Calls of active or inactive are those of the source. The calls are words filed in the database; no cut-off is given here. Where a SMILES comes first, the peptide text is derived from it. The star is where a group is joined. Ethyl(2-stearoyloxy) = CCCCCCCCCCCCCCCCCC(=O)OCC*; Ethyl(2-palmitoyloxy) = CCCCCCCCCCCCCCCC(=O)OCC*; CH2CH2OBz(4-tBu) = CC(C)(C)c1ccc(C(=O)OCC*)cc1; Ethyl(2-decanoyloxy) = CCCCCCCCCC(=O)OCC*; Ethyl(2-butanoyloxy) = CCCC(=O)OCC*; Ethyl(2-OPiv) = CC(C)(C)C(=O)OCC*

Chain of Gap junction alpha-1 protein (Homo sapiens) (P17302 whole entry): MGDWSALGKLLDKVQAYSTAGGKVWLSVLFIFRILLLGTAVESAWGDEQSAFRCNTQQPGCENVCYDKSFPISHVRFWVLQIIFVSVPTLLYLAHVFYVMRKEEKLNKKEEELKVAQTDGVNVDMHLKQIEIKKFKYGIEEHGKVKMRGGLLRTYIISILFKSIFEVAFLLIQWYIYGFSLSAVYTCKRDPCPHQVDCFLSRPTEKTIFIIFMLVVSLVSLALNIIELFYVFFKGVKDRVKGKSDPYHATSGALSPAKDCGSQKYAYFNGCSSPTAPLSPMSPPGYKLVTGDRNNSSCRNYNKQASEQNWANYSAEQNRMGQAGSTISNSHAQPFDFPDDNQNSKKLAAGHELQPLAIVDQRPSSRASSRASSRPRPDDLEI

The test concerns the target Gap junction alpha-1 protein (Homo sapiens) (UniProt P17302). Briefly: Inhibition of Cx43 in hypoxic-acidic ion-shifted ringers solution-induced human cerebral microvascular endothelial cell model of ischaemic injury assessed as ATP release at 10 uM measured after 2 hrs by luciferin-luciferase based luminescence assay relative to control. More on the design: scale not given: the % may be the effect or the level left. In outline:
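hCMVEC (passages 8-17) seeded at 2 x 10^6/well on collagen-I (1 µg/cm²) and grown 48 h to a confluent monolayer. Washed in NR, then exposed 2 h in HAIR (pH 6.6, N₂-bubbled, low Ca²⁺, K-gluconate/NMDG) containing peptide at 10 µM. Supernatant diluted 1:10 in firefly luciferase mix and read at 560 nm against an ATP standard (0-50 nM). Expressed as % of HAIR-only, mean of n=3.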
Turning to `CC1(C)[C@@H](OC(=O)CCC(=O)O)CC[C@]2(C)[C@H]3C(=O)C=C4[C@@H]5C[C@@](C)(C(=O)O)CC[C@]5(C)CC[C@@]4(C)[C@]3(C)CC[C@@H]12`, the Activity worked out at 23.3%.

Regarding `CC(C)C[C@H](NC(=O)[C@H](Cc1ccccc1)NC(=O)[C@H](CS)NC(=O)[C@H](CC(=O)O)NC(=O)[C@@H](N)CSCCOC(=O)c1ccc(C(C)(C)C)cc1)C(=O)N[C@@H](CO)C(=O)N[C@@H](CCCNC(=N)N)C(=O)N1CCC[C@H]1C(=O)N[C@H](C(=O)N[C@@H](CCC(=O)O)C(=O)N[C@@H](CCCCN)C(=O)N[C@H](C(=O)O)[C@@H](C)O)[C@@H](C)O` (H-C(CH2CH2OBz(4-tBu))DCFLSRPTEKT-OH), the outcome was inactive.

As to `CC(C)C[C@H](NC(=O)[C@H](Cc1ccccc1)NC(=O)[C@H](CS)NC(=O)[C@H](CC(=O)O)NC(=O)[C@@H](N)CSCCOC(=O)C(C)(C)C)C(=O)N[C@@H](CO)C(=O)N[C@@H](CCCNC(=N)N)C(=O)N1CCC[C@H]1C(=O)N[C@H](C(=O)N[C@@H](CCC(=O)O)C(=O)N[C@@H](CCCCN)C(=O)N[C@H](C(=O)O)[C@@H](C)O)[C@@H](C)O` (H-C(Ethyl(2-OPiv))DCFLSRPTEKT-OH), the outcome was inactive.

Take `CCCC(=O)OCCSC[C@H](N)C(=O)N[C@@H](CC(=O)O)C(=O)N[C@@H](CS)C(=O)N[C@@H](Cc1ccccc1)C(=O)N[C@@H](CC(C)C)C(=O)N[C@@H](CO)C(=O)N[C@@H](CCCNC(=N)N)C(=O)N1CCC[C@H]1C(=O)N[C@H](C(=O)N[C@@H](CCC(=O)O)C(=O)N[C@@H](CCCCN)C(=O)N[C@H](C(=O)O)[C@@H](C)O)[C@@H](C)O` (H-C(Ethyl(2-butanoyloxy))DCFLSRPTEKT-OH): the result was inactive.

On to `CCCCCCCCCC(=O)OCCSC[C@H](N)C(=O)N[C@@H](CC(=O)O)C(=O)N[C@@H](CS)C(=O)N[C@@H](Cc1ccccc1)C(=O)N[C@@H](CC(C)C)C(=O)N[C@@H](CO)C(=O)N[C@@H](CCCNC(=N)N)C(=O)N1CCC[C@H]1C(=O)N[C@H](C(=O)N[C@@H](CCC(=O)O)C(=O)N[C@@H](CCCCN)C(=O)N[C@H](C(=O)O)[C@@H](C)O)[C@@H](C)O` (H-C(Ethyl(2-decanoyloxy))DCFLSRPTEKT-OH), for which the result was inactive.

On to `CCCCCCCCCCCCCCCC(=O)OCCSC[C@H](N)C(=O)N[C@@H](CC(=O)O)C(=O)N[C@@H](CS)C(=O)N[C@@H](Cc1ccccc1)C(=O)N[C@@H](CC(C)C)C(=O)N[C@@H](CO)C(=O)N[C@@H](CCCNC(=N)N)C(=O)N1CCC[C@H]1C(=O)N[C@H](C(=O)N[C@@H](CCC(=O)O)C(=O)N[C@@H](CCCCN)C(=O)N[C@H](C(=O)O)[C@@H](C)O)[C@@H](C)O` (H-C(Ethyl(2-palmitoyloxy))DCFLSRPTEKT-OH), for which the outcome was inactive.

`CCCCCCCCCCCCCCCCCC(=O)OCCSC[C@H](N)C(=O)N[C@@H](CC(=O)O)C(=O)N[C@@H](CS)C(=O)N[C@@H](Cc1ccccc1)C(=O)N[C@@H](CC(C)C)C(=O)N[C@@H](CO)C(=O)N[C@@H](CCCNC(=N)N)C(=O)N1CCC[C@H]1C(=O)N[C@H](C(=O)N[C@@H](CCC(=O)O)C(=O)N[C@@H](CCCCN)C(=O)N[C@H](C(=O)O)[C@@H](C)O)[C@@H](C)O` (H-C(Ethyl(2-stearoyloxy))DCFLSRPTEKT-OH): the result was inactive.

In the case of `CC(C)C[C@H](NC(=O)[C@H](CSCCOC(=O)c1ccc(C(C)(C)C)cc1)NC(=O)[C@H](CS)NC(=O)[C@H](CC(=O)O)NC(=O)[C@@H](N)C(C)C)C(=O)N[C@@H](CO)C(=O)N[C@@H](CCCNC(=N)N)C(=O)N1CCC[C@H]1C(=O)N[C@H](C(=O)N[C@@H](CCC(=O)O)C(=O)N[C@@H](CCCCN)C(=O)N[C@H](C(=O)O)[C@@H](C)O)[C@@H](C)O` (H-VDCC(CH2CH2OBz(4-tBu))LSRPTEKT-OH), the outcome was inactive.

With `CC(C)C[C@H](NC(=O)[C@H](CSCCOC(=O)C(C)(C)C)NC(=O)[C@H](CS)NC(=O)[C@H](CC(=O)O)NC(=O)[C@@H](N)C(C)C)C(=O)N[C@@H](CO)C(=O)N[C@@H](CCCNC(=N)N)C(=O)N1CCC[C@H]1C(=O)N[C@H](C(=O)N[C@@H](CCC(=O)O)C(=O)N[C@@H](CCCCN)C(=O)N[C@H](C(=O)O)[C@@H](C)O)[C@@H](C)O` (H-VDCC(Ethyl(2-OPiv))LSRPTEKT-OH), the Activity was 23.4%.

Turning to `CCCC(=O)OCCSC[C@H](NC(=O)[C@H](CS)NC(=O)[C@H](CC(=O)O)NC(=O)[C@@H](N)C(C)C)C(=O)N[C@@H](CC(C)C)C(=O)N[C@@H](CO)C(=O)N[C@@H](CCCNC(=N)N)C(=O)N1CCC[C@H]1C(=O)N[C@H](C(=O)N[C@@H](CCC(=O)O)C(=O)N[C@@H](CCCCN)C(=O)N[C@H](C(=O)O)[C@@H](C)O)[C@@H](C)O` (H-VDCC(Ethyl(2-butanoyloxy))LSRPTEKT-OH), the outcome was inactive.

Turning to `CCCCCCCCCC(=O)OCCSC[C@H](NC(=O)[C@H](CS)NC(=O)[C@H](CC(=O)O)NC(=O)[C@@H](N)C(C)C)C(=O)N[C@@H](CC(C)C)C(=O)N[C@@H](CO)C(=O)N[C@@H](CCCNC(=N)N)C(=O)N1CCC[C@H]1C(=O)N[C@H](C(=O)N[C@@H](CCC(=O)O)C(=O)N[C@@H](CCCCN)C(=O)N[C@H](C(=O)O)[C@@H](C)O)[C@@H](C)O` (H-VDCC(Ethyl(2-decanoyloxy))LSRPTEKT-OH), the outcome was inactive.

For `CCCCCCCCCCCCCCCC(=O)OCCSC[C@H](NC(=O)[C@H](CS)NC(=O)[C@H](CC(=O)O)NC(=O)[C@@H](N)C(C)C)C(=O)N[C@@H](CC(C)C)C(=O)N[C@@H](CO)C(=O)N[C@@H](CCCNC(=N)N)C(=O)N1CCC[C@H]1C(=O)N[C@H](C(=O)N[C@@H](CCC(=O)O)C(=O)N[C@@H](CCCCN)C(=O)N[C@H](C(=O)O)[C@@H](C)O)[C@@H](C)O` (H-VDCC(Ethyl(2-palmitoyloxy))LSRPTEKT-OH), the outcome was inactive.

Take `CCCCCCCCCCCCCCCCCC(=O)OCCSC[C@H](NC(=O)[C@H](CS)NC(=O)[C@H](CC(=O)O)NC(=O)[C@@H](N)C(C)C)C(=O)N[C@@H](CC(C)C)C(=O)N[C@@H](CO)C(=O)N[C@@H](CCCNC(=N)N)C(=O)N1CCC[C@H]1C(=O)N[C@H](C(=O)N[C@@H](CCC(=O)O)C(=O)N[C@@H](CCCCN)C(=O)N[C@H](C(=O)O)[C@@H](C)O)[C@@H](C)O` (H-VDCC(Ethyl(2-stearoyloxy))LSRPTEKT-OH): the result was inactive.

With `CC(C)C[C@H](NC(=O)[C@H](Cc1ccccc1)NC(=O)[C@H](CS)NC(=O)[C@H](CC(=O)O)NC(=O)[C@@H](N)C(C)C)C(=O)N[C@@H](CSCCOC(=O)c1ccc(C(C)(C)C)cc1)C(=O)N[C@@H](CCCNC(=N)N)C(=O)N1CCC[C@H]1C(=O)N[C@H](C(=O)N[C@@H](CCC(=O)O)C(=O)N[C@@H](CCCCN)C(=O)N[C@H](C(=O)O)[C@@H](C)O)[C@@H](C)O` (H-VDCFLC(CH2CH2OBz(4-tBu))RPTEKT-OH), the outcome was inactive.

For `CC(C)C[C@H](NC(=O)[C@H](Cc1ccccc1)NC(=O)[C@H](CS)NC(=O)[C@H](CC(=O)O)NC(=O)[C@@H](N)C(C)C)C(=O)N[C@@H](CSCCOC(=O)C(C)(C)C)C(=O)N[C@@H](CCCNC(=N)N)C(=O)N1CCC[C@H]1C(=O)N[C@H](C(=O)N[C@@H](CCC(=O)O)C(=O)N[C@@H](CCCCN)C(=O)N[C@H](C(=O)O)[C@@H](C)O)[C@@H](C)O` (H-VDCFLC(Ethyl(2-OPiv))RPTEKT-OH), the outcome was inactive.

The values are drawn from ChEMBL document CHEMBL4673184, “Synthesis and biological evaluation of S-lipidated lipopeptides of a connexin 43 channel inhibitory peptide” (RSC Med Chem, 2020).
